# An excerpt weighted towards active compounds, which were near 3.4% of everything screened.
# IMP-1 inh-1 – inhibitors of Pseudomonas aeruginosa IMP-1 metallo-beta-lactamase; purified IMP-1, nitrocefin hydrolysis, epi-absorbance fluorescence; inhibition, % at 5.6 µM; 290,000 tested, 0.45% active; AID 1556;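 active means inhibition above the mean plus 3 SD of all compounds in the same screening run, cut at about 4.5% in these data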;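 further: 0% = IMP-1 with DMSO and 100% = DMSO wells lacking enzyme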
#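 System: purified IMP-1; amount: IMP-1 0.2 nM before substrate addition; compound: single dose, 5.6 µM; times: 25 °C, 15 min preincubation, 25 min reaction; signal: Epi-absorbance via hydrolysed-nitrocefin quenching of white-plate fluorescence, 480/530 nm, EDTA stop; benchmarks: DMSO with and without IMP-1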
# MEKK2wt PB1 HTS – raises or lowers MEK5 binding to wildtype human MEKK2 PB1 domain. bead flow cytometry, Alexa488-MEK5 binding to MEKK2 WT; actives lie on both sides. binding response (% of control), % at 10 µM. 290,000 tested, 1.1% active. AID 1531; in the data active means binding response below about 67% or above about 130%
# MEKK2mut PB1 HTS – signal of MEK5 binding to mutant human MEKK2 PB1 domain; bead flow cytometry, Alexa488-MEK5 binding to MEKK2 mutant; AID 1530; 290,000 tested, 0.35% active; percent response, % at 10 µM; in the data active means percent response above about 24%, passing the limit was not always enough
# VIM-2 inhibitor – blocks Pseudomonas aeruginosa VIM-2 metallo-beta-lactamase; purified VIM-2, nitrocefin hydrolysis, epi-absorbance fluorescence; inhibition, % at 5.6 µM; 290,000 tested, 0.89% active; AID 1527;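 active means inhibition above the mean of all tested compounds plus 3 SD, cutoff set per screening run, cut at about 7.5% in these data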;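 further: red hydrolysis product quenches plate fluorescence so inhibitors raise well fluorescence; 0% = enzyme with DMSO and 100% = DMSO without enzyme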
# MEKK3 PB1 HTS – raises or lowers MEK5 binding to the human MEKK3 PB1 domain; bead-based flow cytometry, Alexa488-MEK5 binding to MEKK3; actives lie on both sides; 0 = blocked by unlabeled MEK5, 100 = vehicle; binding response (% of control), % at 10 µM; Q99759; AID 1529; 290,000 tested, 1.4% active;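 active means binding response more than 3 SD above or below the average of its plate-row segment, actives on both sides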;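 further: Alexa488 bead fluorescence after subtracting the streptavidin-only scavenger bead signal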
# IMP-1 inh-2 – IMP-1 inhibition, counter-screen for VIM-2 inhibitors; inhibition, % at 5.6 µM; shares compounds with VIM-2 inhibitor; 1,300 tested, under 10 active; purified IMP-1, nitrocefin hydrolysis, epi-absorbance fluorescence; call rule not given here;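 further: 0% = enzyme with vehicle and 100% = vehicle without enzyme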
# VIM-2 FRET inh – VIM-2 FRET inhibition, artifact counter-screen; 1,300 tested, 23% active; AID 1857; shares compounds with VIM-2 inhibitor; inhibition, % at 5.6 µM; purified VIM-2, CCF2 FRET substrate hydrolysis;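 active means inhibition above the mean of all tested compounds plus 3 SD, cut at about 19% in these data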;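 further: 0% = VIM-2 plus DMSO and 100% = no enzyme wells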
# TEM-1 inh – selectivity counter-screen for VIM-2 inhibitors: E. coli TEM-1 inhibitors | shares compounds with VIM-2 inhibitor | Purified TEM-1, nitrocefin hydrolysis, epi-absorbance fluorescence | inhibition, % at 5.6 µM | 1,300 tested, 3% active | AID 1866;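 active means inhibition above that campaign's mean inhibition plus 3 SD, cut at about 0.46% in these data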;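 further: 0% = TEM-1 with DMSO and 100% = TEM-1 with 100 µM potassium clavulanate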
# Target sequence (P62593 whole entry, looked up): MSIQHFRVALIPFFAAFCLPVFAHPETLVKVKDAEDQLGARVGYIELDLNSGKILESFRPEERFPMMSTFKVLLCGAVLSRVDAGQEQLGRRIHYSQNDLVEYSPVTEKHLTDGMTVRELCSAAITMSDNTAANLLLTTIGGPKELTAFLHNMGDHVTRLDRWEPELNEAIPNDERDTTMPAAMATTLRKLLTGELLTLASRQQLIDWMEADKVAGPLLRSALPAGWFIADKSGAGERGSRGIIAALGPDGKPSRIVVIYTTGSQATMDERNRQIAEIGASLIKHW
# VIM-2 confirm 2 – confirmation of P. aeruginosa VIM-2 metallo-beta-lactamase inhibitors | shares compounds with VIM-2 inhibitor | purified VIM-2, nitrocefin hydrolysis, epi-absorbance | inhibition, % at 5.6 µM | 1,300 tested, 96% active;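 active means inhibition of the VIM-2 beta-lactamase enzyme above about 11% from the earlier first-round screen, limit read from the data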;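 further: 0% = VIM-2 with DMSO and 100% = buffer wells without enzyme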
# * marks the source's active call; other numbers are inactive results; · = no result shown.
SMILES,IMP-1 inh-1,MEKK2wt PB1 HTS,MEKK2mut PB1 HTS,VIM-2 inhibitor,MEKK3 PB1 HTS,IMP-1 inh-2,VIM-2 FRET inh,TEM-1 inh,VIM-2 confirm 2
COc1ccc(NC(=O)CCNC(=O)c2ccccc2)cc1S(N)(=O)=O,-2,99,2,-3,100,·,·,·,·
O=C(/C=C/c1ccc(F)cc1)Nc1nc2ccccc2[nH]1,-4,112,1,-2,208*,·,·,·,·
Nc1cc(N)nc(SCC(=O)NNC(=O)c2ccc(Cl)cc2)n1,-3,97,0,-3,101,·,·,·,·
O=C(COc1ccc2c3c(c(=O)oc2c1)CCC3)NCCN1CCOCC1,-1,100,-4,19*,100,-3,-16,-5,25*
Cc1nc(NCCCn2ccnc2)c2oc3ccccc3c2n1,1,110,8,76*,107,-2,-8,-6,83*
NC(=S)Nc1cc(Cl)cc(Cl)c1,2,95,-15,1,92,·,·,·,·
COc1ccc(C(=O)NNC(=O)c2ccccn2)cc1,1,103,-2,1,106,·,·,·,·
Cc1cccn2c(=O)c3cc(C(=O)NC4CCCC4)n(C)c3nc12,-1,104,3,14*,103,-2,-3,-6,22*
COc1cc(OC)c2nc(C)c3c(c2c1)N(c1ccc(O)cc1)CC3,-1,·,·,57*,·,-4,-31,-6,69*
O=C(Nc1ccc2nn(-c3ccccc3)nc2c1)c1ccc2c(c1)OCO2,-4,92,-4,0,97,·,·,·,·
CNC(=O)C1CC(=O)N(CCc2ccccc2)C(=Nc2ccc(OC)cc2)S1 (stereo not drawn),-1,103,-4,1,115,·,·,·,·
c1ccc2c(c1)nc(N1CCOCC1)c1nnnn12,-3,99,1,1,99,·,·,·,·
O=C(CCn1cnc2ccccc21)N=Nc1c(O)[nH]c2ccccc12,-4,100,1,36*,104,-5,-8,-7,53*
Cc1ccc(NC(=O)C(OC(=O)c2cc(C)oc2C)c2ccccc2)cc1 (stereo not drawn),-4,102,-8,-2,100,·,·,·,·
O=S(=O)(c1ccccc1)N1CCN(c2ncccn2)CC1,-6,101,10,-2,102,·,·,·,·
C=C(C)CSc1nncn1/N=C/c1ccc(OC)cc1,-3,100,4,-3,104,·,·,·,·
C[n+]1cccc(/C=N/Nc2nc(Cl)c(C#N)c(Cl)c2Cl)c1,-3,103,4,41*,99,-3,32*,-6,57*
S=C(Nc1ccccc1Cl)NC1CCCCCC1,-2,100,-4,-2,97,·,·,·,·
CC(=O)Nc1cccc(Oc2nc(C(F)(F)F)nc3ccccc23)c1,-4,105,2,14*,103,-3,-1,-7,26*
CC(C)C(NC(=O)C12CC3CC(CC(C3)C1)C2)C(=O)N/N=C/C1=C(N2CCOCC2)C(=C\c2ccc([N+](=O)[O-])cc2)/CC1 (stereo not drawn),-2,-2.0*,3,-3,96,·,·,·,·
COc1ccc(-c2cc(C(F)(F)F)nc(SCCC(=O)N3CCN4CCCC4C3)n2)cc1 (stereo not drawn),3,114,15,13*,104,-3,6,-7,29*
O=C(O)c1cc2ccc3ccccc3c2[nH]1,1,93,0,14*,95,-3,18*,-4,16*
Cc1ncsc1CCSc1n[nH]c(=O)n1-c1ccccc1,0,102,4,1,105,·,·,·,·
CCOC(=O)c1c[nH]c2c(Cl)c(Cl)ccc2c1=O,-3,95,-6,-1,96,·,·,·,·
Cc1cccc(-n2c(CCn3nc(C)c([N+](=O)[O-])c3C)n[nH]c2=S)c1,-5,97,4,17*,104,-4,46*,-7,30*

# High-throughput results deposited in PubChem BioAssay by several laboratories.
